Measured values as given in PMC8313742 (Molecular Metabolism, 2021).
Each block holds one substance with its values, some of them ahead of it.

What was measured:
[1] = tested on: AMY3R cell line; type: binding, human; details: competition with […] 125I-sCT, AMY3R cells, triplicates
[2] = tested on: Zucker diabetic fatty (fa/fa; ZDF) rats; assay: 8-week intervention study in ZDF rats; type: in vivo, rat; details: for tAUC, BW / tAUC, FI / Epididymal AT / Inguinal AT / Perirenal AT: n = 10, mean ± SEM; for Epididymal AT / Inguinal AT / Perirenal AT: study end; for HbA1c levels compared to vehicle / OGTT blood glucose iAUC compared to vehicle: KBP-066 […] q.d.; for HbA1c levels compared to vehicle: KBP-066A 1.5 and 3 nmol/kg q.3.d.; for vehicle-corrected reduction in HbA1c at the end of the study: dose not given; for OGTT blood glucose iAUC compared to vehicle: OGTT 1 g/kg after seven weeks, KBP-066A 0.75 and 3 nmol/kg q.3.d.
[3] = tested on: HFD Sprague Dawley rats; assay: Chronic 4-week study in high-fat diet-fed Sprague Dawley rats; type: in vivo, rat; details: for tAUC, BW / tAUC, FI / Epididymal AT / Inguinal AT / Perirenal AT: 4 weeks, n = 6, mean ± SEM; for Epididymal AT / Inguinal AT / Perirenal AT: study end
Summary of the method: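 Male Sprague Dawley rats fed 60 kcal% fat diet from 5–6 weeks old for 20 weeks were randomized by body weight (n = 6). Dosing was s.c. saline or test compound q.3.d. for 4 weeks. Body weight and food intake were taken daily, and tAUC calculated. Terminal OGTT (2 g/kg, 4 mL/kg p.o.) was run after 14-h fast, 24 h post-dose, with glucose iAUC. Epididymal, perirenal and inguinal fat were weighed.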

[4] = tested on: obese male Sprague Dawley rats (HFD); assay: Acute food intake and body weight after single s.c. injection; type: in vivo, rat; details: HFD SD rats; for body weight change after single injection: single s.c. 3 nmol/kg, 96-hour profile, n = 4
Summary of the method: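 Male Sprague Dawley rats on 60 kcal% fat diet from 5–6 weeks of age were used when obese (>500 g). They were allocated by body weight and given a single s.c. injection at time 0. Food intake and body weight were recorded daily for 96–144 h. tAUC (0–96 h) was calculated. n = 4–10 per group. One-way ANOVA with Tukey versus vehicle; mean ± SEM.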

[5] = tested on: obese male Sprague Dawley rats (HFD); assay: Acute gastric emptying rate; type: in vivo, rat; details: plasma acetaminophen, n = 8
Summary of the method: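 Obese HFD-fed male Sprague Dawley rats were fasted overnight, then given s.c. test compound plus oral glucose bolus and acetaminophen at time 0. Tail-vein EDTA blood was taken at 0, 30, 60, 120 and 240 min. Plasma acetaminophen by ELISA served as gastric emptying estimate, expressed as % of vehicle. n = 8. One-way ANOVA/Tukey at 60 and 240 min; Kruskal–Wallis/Dunn at 30 and 120 min.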

[6] = target: T1, Amylin 3 receptor (AMY3R; CHO K1 CALCR RAMP3) (Homo sapiens, UniProt O60896+P30988); assay: PathHunter β-arrestin recruitment reporter assay, amylin receptor; type: cell-based; details: 10% FBS (Table S1)
T1 sequence (P30988 25-474): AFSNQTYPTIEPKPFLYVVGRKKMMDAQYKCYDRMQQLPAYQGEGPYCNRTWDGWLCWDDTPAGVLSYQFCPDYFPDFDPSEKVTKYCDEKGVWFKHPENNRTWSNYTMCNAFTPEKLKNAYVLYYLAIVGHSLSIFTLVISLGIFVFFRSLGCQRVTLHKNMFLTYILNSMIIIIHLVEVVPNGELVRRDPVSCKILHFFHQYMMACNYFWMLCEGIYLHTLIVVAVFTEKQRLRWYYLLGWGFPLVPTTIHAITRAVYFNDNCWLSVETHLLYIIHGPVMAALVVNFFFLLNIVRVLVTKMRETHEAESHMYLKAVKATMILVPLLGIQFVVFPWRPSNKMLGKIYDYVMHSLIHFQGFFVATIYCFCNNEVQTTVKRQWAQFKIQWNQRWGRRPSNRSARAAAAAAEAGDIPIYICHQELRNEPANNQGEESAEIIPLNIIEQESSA
T1 sequence (O60896 24-148 partner): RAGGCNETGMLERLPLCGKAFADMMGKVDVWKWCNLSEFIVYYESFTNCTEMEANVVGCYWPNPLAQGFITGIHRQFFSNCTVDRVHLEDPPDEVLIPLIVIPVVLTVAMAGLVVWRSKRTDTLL

[7] = 0.75 nmol/kg s.c. q.3.d., 8 weeks
[8] = single s.c. 36 nmol/kg, n = 6-10

change of IC50 in 2% HSA compared to 0.01% HSA [1]: 100 fold
Substance: Ac-CSNLSTCXLGKLSQDLHRLQTYPKTDVGANAP-NH2 [KBP-066A]
effect on fasting blood glucose levels ([2]; 0.75 nmol/kg q.3.d. (lowest dose), 8 weeks): minor
tAUC, BW [2, 7]: 6180 ± 67 g∗days^−1
tAUC, FI [2, 7]: 3815 ± 135∗∗¤ g∗days^−1
Epididymal AT [2, 7]: 3.7 ± 0.1 g
Inguinal AT [2, 7]: 4.8 ± 0.4 g
Perirenal AT [2, 7]: 6.0 ± 0.3 g
fasting blood glucose levels (tAUC) compared to KBP-066 q.d. ([2]; 3 nmol/kg q.3.d. (highest dose), 8 weeks): significantly improved
tAUC, BW ([2]; 3 nmol/kg s.c. q.3.d., 8 weeks): 6409 ± 122 g∗days^−1
tAUC, FI ([2]; 3 nmol/kg s.c. q.3.d., 8 weeks): 2898 ± 61∗∗∗ g∗days^−1
Epididymal AT ([2]; 3 nmol/kg s.c. q.3.d., 8 weeks): 4.7 ± 0.2 g
Inguinal AT ([2]; 3 nmol/kg s.c. q.3.d., 8 weeks): 6.3 ± 0.7 g
Perirenal AT ([2]; 3 nmol/kg s.c. q.3.d., 8 weeks): 6.7 ± 0.4 g
plasma insulin (tAUC) compared to KBP-066 q.d. ([2]; 8 weeks, 3 nmol/kg q.3.d.): significantly preserved plasma insulin at higher levels
HbA1c levels compared to vehicle ([2]; 8 weeks): significantly improved
vehicle-corrected reduction in HbA1c at the end of the study ([2]; 8 weeks): 46%
OGTT blood glucose iAUC compared to vehicle [2]: significantly reduced
tAUC, BW ([3]; 1 nmol/kg s.c. q.3.d.): 2584 ± 7∗∗∗ g∗days^−1
tAUC, FI ([3]; 1 nmol/kg s.c. q.3.d.): 617 ± 10∗∗∗ g∗days^−1
Epididymal AT ([3]; 1 nmol/kg s.c. q.3.d.): 4.4 ± 1.0 g
Inguinal AT ([3]; 1 nmol/kg s.c. q.3.d.): 2.8 ± 0.3 g
Perirenal AT ([3]; 1 nmol/kg s.c. q.3.d.): 3.5 ± 0.9 g
tAUC, BW ([3]; 2 nmol/kg s.c. q.3.d.): 2452 ± 6∗∗∗¤ g∗days^−1
tAUC, FI ([3]; 2 nmol/kg s.c. q.3.d.): 518 ± 6∗∗∗¤¤¤ g∗days^−1
Epididymal AT ([3]; 2 nmol/kg s.c. q.3.d.): 3.9 ± 1.1 g
Inguinal AT ([3]; 2 nmol/kg s.c. q.3.d.): 1.9 ± 0.5 g
Perirenal AT ([3]; 2 nmol/kg s.c. q.3.d.): 2.7 ± 0.7∗∗ g
tAUC, BW ([3]; 4 nmol/kg s.c. q.3.d.): 2458 ± 8∗∗∗ g∗days^−1
tAUC, FI ([3]; 4 nmol/kg s.c. q.3.d.): 532 ± 10∗∗∗¤¤ g∗days^−1
Epididymal AT ([3]; 4 nmol/kg s.c. q.3.d.): 4.2 ± 1.2 g
Inguinal AT ([3]; 4 nmol/kg s.c. q.3.d.): 2.9 ± 1.4 g
Perirenal AT ([3]; 4 nmol/kg s.c. q.3.d.): 2.8 ± 1.0∗∗ g
OGTT glucose iAUC compared to vehicle ([3]; OGTT after four weeks, KBP-066A 1, 2, 4 nmol/kg q.3.d.): not statistically significant compared to vehicle
effect on food intake and body weight ([4]; single s.c. 0.5 nmol/kg (lowest dose), n = 6-10): only had a minor effect on both parameters
body weight change after single injection [4]: still markedly reduced even 96 h post-injection
duration of effect on body weight [4, 8]: 144 h
duration of effect on food intake [4, 8]: 120 h

fold lower EC50 than KBP-066A for the AMYR [6]: eight-fold
Substance: Ac-CSNLSTCXLGRLSQDLHRLQTYPKTDVGANAP-NH2 [KBP-066]
change of IC50 in 2% HSA compared to 0.01% HSA [1]: not affected by the difference in HSA concentration
gastric emptying rate at 30 min ([5]; […] s.c., overnight fasted rats): reduced the gastric emptying rate
gastric emptying rate at 60 and 120 min ([5]; both doses 0.75 and […] s.c.): significantly did so
HbA1c levels compared to vehicle ([2]; 8 weeks): significantly improved
vehicle-corrected reduction in HbA1c at the end of the study ([2]; 8 weeks): 31%
OGTT blood glucose iAUC compared to vehicle [2]: significantly reduced
body weight change after single injection [4]: completely returned to the baseline after 72 h
